Source: ChEMBL document CHEMBL1800034, “A synthetic 7,8-dihydroxyflavone derivative promotes neurogenesis and exhibits potent antidepressant effect” (J Med Chem, 2010)
Active and inactive are the calls of the source.

Columns and labels:
Mus musculus [1] = assay: Neuroprotective activity in C57BL/6J mouse assessed as inhibition of kainic acid-induced caspase 3 activation in hippocampus region at 5 mg/kg, po administered 2 to 8 hrs prior to kainic acid challenge measured after 4 hrs by immunoblotting; format: functional, organism-based; parameters: dose 5 mg/kg
Mus musculus [2] = assay: Neuroprotective activity in C57BL/6J mouse assessed as inhibition of kainic acid-induced caspase 3 activation in hippocampus region at 5 mg/kg, po administered 2 to 8 hrs prior to kainic acid challenge measured after 8 hrs by immunoblotting; format: functional, organism-based; parameters: dose 5 mg/kg
Mus musculus [3] = assay: Neuroprotective activity in TrkB F616A knock in mouse assessed as inhibition of kainic acid-induced caspase 3 activation in brain homogenates at 5 mg/kg, po administered 4 hrs prior to kainic acid challenge measured after 4 days by immunoblotting in presence of TrkB F616A inhibitor 1NMPP1; format: functional, organism-based; parameters: dose 5 mg/kg
Method in brief: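 TrkB F616A knock-in mice, 2–3 months old, were given 1NMPP1 at 25 µM in drinking water one day beforehand. They were then gavaged with compound at 5 mg/kg, followed 4 h later by kainic acid at 20 mg/kg. Brains were taken 4 days later, homogenized and ultracentrifuged. 40 µg of supernatant was immunoblotted.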

Mus musculus [4] = assay: Induction of neurogenesis in C57BL/6J mouse hippocampus dentate gyrus assessed as progenitor cell proliferation at 5 mg/kg, po administered for 21 days by DAPI and BrdU staining based fluorescence microscopy; format: functional, organism-based; parameters: dose 5 mg/kg
Method in brief: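 Adult male C57BL/6J mice were gavaged at 5 mg/kg for 21 days and then given BrdU at 50 mg/kg i.p. Mice were perfused with 4% paraformaldehyde 2 h later. Paraffin sections had citrate antigen retrieval and 2 N HCl treatment, then were stained with anti-BrdU-FITC at 4 °C for 16 h and with DAPI. BrdU-positive cells in the dentate gyrus were counted by fluorescence microscopy.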

Mus musculus [5] = assay: Antidepressant activity in C57BL/6J mouse assessed as decrease in immobility at 5 mg/kg, po administered for 21 days measured last 4 mins of total 6 mins observation time by forced swim test; format: functional, organism-based; parameters: dose 5 mg/kg
Method in brief: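 Male C57BL/6J mice, 2–3 months old, were gavaged with saline or compound at 5 mg/kg for 21 days. Mice were acclimated to the test room for 2 days. There was no pre-swim. Each mouse swam for 6 min in a 16 cm cylinder of water 14 cm deep at 24 °C. Immobility was scored blind over the last 4 min; mean ± SEM, ANOVA.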

Mus musculus [6] = assay: Agonist activity at TrkB in C57BL/6J mouse brain lysate assessed as TrkB phosphorylation at Y817 at 5 mg/kg, po administered for 21 days by immunoblotting; format: functional, organism-based; parameters: dose 5 mg/kg
Method in brief: (§1)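 Adult male C57BL/6J mice, 8 per group, dosed orally by gavage once daily for 21 days; saline was the vehicle. Brain lysates were immunoblotted with anti-p-TrkA 794 and anti-p-TrkB 817.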

Mus musculus [7] = assay: Agonist activity at TrkA in C57BL/6J mouse brain lysate assessed as TrkA phosphorylation at Y794 at 5 mg/kg, po administered for 21 days by immunoblotting; format: functional, organism-based; parameters: dose 5 mg/kg; method in brief: as §1
Mus musculus [8] = assay: Antidepressant activity in TrkB F616A knock in mouse assessed as reduction of immobility time at 5 mg/kg, po administered for 21 days by forced swim test assay in presence of TrkB F616A inhibitor 1NMPP1; format: functional, organism-based; parameters: dose 5 mg/kg
Mus musculus [9] = assay: Toxicity in C57BL/6J mouse assessed as pathological changes in kidney at 5 mg/kg, po for 3 weeks; format: organism-based; parameters: dose 5 mg/kg, route oral; settings: in vivo, 504 h
Method in brief: (§2)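 Mice were dosed orally at 5 mg/kg for 3 weeks, with saline-treated controls. Major organs were examined for pathological changes, and a complete blood count was done.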

Mus musculus [10] = assay: Toxicity in C57BL/6J mouse assessed as pathological changes in liver at 5 mg/kg, po for 3 weeks; format: organism-based; parameters: dose 5 mg/kg, route oral; settings: in vivo, 504 h; method in brief: as §2
Mus musculus [11] = assay: Toxicity in C57BL/6J mouse assessed as pathological changes in lungs at 5 mg/kg, po for 3 weeks; format: organism-based; parameters: dose 5 mg/kg, route oral; settings: in vivo, 504 h; method in brief: as §2
Mus musculus [12] = assay: Toxicity in C57BL/6J mouse assessed as pathological changes in muscle at 5 mg/kg, po for 3 weeks; format: organism-based, Muscle tissue; parameters: dose 5 mg/kg, route oral; settings: in vivo, 504 h; method in brief: as §2
Mus musculus [13] = assay: Toxicity in C57BL/6J mouse assessed as pathological changes in spleen at 5 mg/kg, po for 3 weeks; format: organism-based; parameters: dose 5 mg/kg, route oral; settings: in vivo, 504 h; method in brief: as §2
Mus musculus [14] = assay: Toxicity in C57BL/6J mouse assessed as pathological changes in brain cortex at 5 mg/kg, po for 3 weeks; format: organism-based; parameters: dose 5 mg/kg, route oral; settings: in vivo, 504 h; method in brief: as §2
Mus musculus [15] = assay: Toxicity in C57BL/6J mouse assessed as pathological changes in hippocampus at 5 mg/kg, po for 3 weeks; format: organism-based; parameters: dose 5 mg/kg, route oral; settings: in vivo, 504 h; method in brief: as §2
Mus musculus [16] = assay: Toxicity in C57BL/6J mouse assessed as pathological changes in heart at 5 mg/kg, po for 3 weeks; format: organism-based; parameters: dose 5 mg/kg, route oral; settings: in vivo, 504 h; method in brief: as §2
Mus musculus [17] = assay: Toxicity in C57BL/6J mouse assessed as pathological changes in intestine at 5 mg/kg, po for 3 weeks; format: organism-based; parameters: dose 5 mg/kg, route oral; settings: in vivo, 504 h; method in brief: as §2
Mus musculus [18] = assay: Toxicity in C57BL/6J mouse assessed as pathological changes in testis at 5 mg/kg, po for 3 weeks; format: organism-based; parameters: dose 5 mg/kg, route oral; settings: in vivo, 504 h; method in brief: as §2
HEK293 [19] = assay: Cytotoxicity against human HEK293 cells assessed as inhibition of cell proliferation at up to 50 uM by MTT assay; format: cell-based
HEK293 [20] = assay: Cytotoxicity against human HEK293 cells assessed as cell death at 50 to 50000 nM after 24 hrs by LDH assay; format: cell-based; settings: hek293, 24 h, 50 µM
[21] = Cytotoxicity at E17 rat primary cortical neurons assessed as cell death at 5 uM by LDH assay; format: cell-based; settings: cerebral cortex neuron
Mus musculus [22] = assay: Agonist activity at TrkB in C57BL/6J mouse brain assessed as TrkB 706 phosphorylation at 1 mg/kg, po at 1 to 2 hrs by immunoblotting; format: functional, organism-based; parameters: dose 1 mg/kg
Method in brief: (§3)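 C57BL/6J mice got a single oral dose of 1 mg/kg. Brains were collected at several time points, about 1 to 16 h after dosing. Lysates were immunoblotted for TrkB phosphorylation and for downstream Akt and MAPK phosphorylation.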

[23] = target: BDNF/NT-3 growth factors receptor (Rattus norvegicus) (UniProt Q63604); assay: Agonist activity at TrkB in E16 rat embryonic cortical neurons assessed as inhibition of glutamate-induced caspase 3 activation at 10 nM after 30 mins followed by 16 hrs of 50 uM glutamate-challenge by ELISA; format: functional
Chain of BDNF/NT-3 growth factors receptor (Rattus norvegicus) (Q63604 whole entry): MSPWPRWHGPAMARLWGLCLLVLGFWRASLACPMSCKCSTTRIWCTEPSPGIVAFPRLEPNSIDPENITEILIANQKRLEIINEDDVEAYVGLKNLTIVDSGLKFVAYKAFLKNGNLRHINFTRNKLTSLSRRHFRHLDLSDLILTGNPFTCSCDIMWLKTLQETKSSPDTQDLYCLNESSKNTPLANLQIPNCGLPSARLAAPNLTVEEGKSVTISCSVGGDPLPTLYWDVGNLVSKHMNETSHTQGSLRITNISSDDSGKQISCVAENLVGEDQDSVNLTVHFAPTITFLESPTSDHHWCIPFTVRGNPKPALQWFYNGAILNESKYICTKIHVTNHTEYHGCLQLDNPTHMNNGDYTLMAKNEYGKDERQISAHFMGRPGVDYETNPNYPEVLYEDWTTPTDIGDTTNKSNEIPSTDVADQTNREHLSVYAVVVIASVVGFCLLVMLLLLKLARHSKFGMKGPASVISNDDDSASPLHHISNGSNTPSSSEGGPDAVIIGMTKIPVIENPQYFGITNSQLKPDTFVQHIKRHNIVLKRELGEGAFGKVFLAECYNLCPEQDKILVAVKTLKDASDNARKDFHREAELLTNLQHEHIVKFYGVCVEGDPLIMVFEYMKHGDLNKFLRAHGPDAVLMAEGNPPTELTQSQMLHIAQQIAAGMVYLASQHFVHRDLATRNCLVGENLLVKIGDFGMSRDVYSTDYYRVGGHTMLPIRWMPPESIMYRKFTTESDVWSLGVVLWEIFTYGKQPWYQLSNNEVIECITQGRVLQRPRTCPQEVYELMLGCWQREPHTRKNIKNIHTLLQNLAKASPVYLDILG
Method in brief: (§4)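 Cortical neurons from E16 rat embryos were pretreated with the indicated compound concentrations for 30 min. They were then challenged with 50 µM glutamate for 16 h. Active caspase-3 in the lysates was measured by ELISA.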

Mus musculus [24] = assay: Agonist activity at TrkB in C57BL/6J mouse brain assessed as TrkB 706 phosphorylation at 1 mg/kg, po at 1 hr by immunoblotting; format: functional, organism-based; parameters: dose 1 mg/kg; method in brief: as §3
[25] = target: BDNF/NT-3 growth factors receptor (Rattus norvegicus) (UniProt Q63604); assay: Agonist activity at TrkB in E16 rat embryonic cortical neurons assessed as inhibition of glutamate-induced caspase 3 activation at 50 to 500 nM after 30 mins followed by 16 hrs of 50 uM glutamate-challenge by ELISA; format: functional; method in brief: as §4
Mus musculus [26] = assay: Neuroprotective activity in po dosed C57BL/6J mouse assessed as TrkB phosphorylation in brain by titration assay; format: functional, organism-based
[27] = target: BDNF/NT-3 growth factors receptor (Rattus norvegicus) (UniProt Q63604); assay: Agonist activity at TrkB in E17 rat primary cortical neurons assessed as TrkB phosphorylation at 817 at 500 nM after 15 mins by immunoblotting; format: functional, cell-based; settings: Cerebral cortex neuron
Method in brief: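 Rat cortical neurons from E17 embryos, 13 DIV, were treated with 500 nM compound for 15 min. Lysates were run on 10% SDS-PAGE and immunoblotted with p-TrkB Y817 antibody at 1:20,000–40,000.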

Mus musculus [28] = assay: Toxicity in C57BL/6J mouse assessed as affect on complete blood count analysis at 5 mg/kg, po for 3 weeks; format: organism-based; parameters: dose 5 mg/kg, route oral; settings: in vivo, 504 h; method in brief: as §2
[29] = target: BDNF/NT-3 growth factors receptor (Rattus norvegicus) (UniProt Q63604); assay: Agonist activity at TrkB in E17 rat primary rat cortical neurons assessed as AKT phosphorylation at Ser 473 at 10 nM after 15 mins by titration assay; format: functional
Method in brief: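 Primary cortical neurons were incubated with graded concentrations, starting at 10 nM, for 15 min. Phospho-Akt Ser473 was measured by sandwich ELISA on 20 µg of lysate. Data come from 2 replicated experiment sets, given as mean ± SEM. Comparisons used one-way ANOVA against control and Student's t-test between compounds.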

O=c1cc(-c2ccccc2)oc2c(O)c(O)ccc12 [7,8-DIHYDROXYFLAVONE]
active: inhibition (Mus musculus [1]) | inhibition (Mus musculus [2]) | Activity (Mus musculus [4]) | Activity (Mus musculus [5]) | Activity (Mus musculus [6]) | Activity (Mus musculus [22]) | inhibition [23] | Activity (Mus musculus [24]) | Activity [25] | Activity (Mus musculus [26]) Dose-dependent effect | Activity [27] | Activity [29]
inactive: inhibition (Mus musculus [3]) | Activity (Mus musculus [7]) | Activity (Mus musculus [8])
Non-toxic: Activity (Mus musculus [9]) | Activity (Mus musculus [10]) | Activity (Mus musculus [11]) | Activity (Mus musculus [12]) | Activity (Mus musculus [13]) | Activity (Mus musculus [14]) | Activity (Mus musculus [15]) | Activity (Mus musculus [16]) | Activity (Mus musculus [17]) | Activity (Mus musculus [18]) | Activity (HEK293 [19]) | Activity (HEK293 [20]) | Activity [21] | Activity (Mus musculus [28])
